Assay results taken from the EternaBench riboswitch data.

Tested on: MS2 coat protein
Test: apparent Kd, MS2 coat protein; higher = weaker binding; RNA-MaP array; FMN 200 µM where present
How it was run: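 Green signal from SNAP-549-labelled MS2 coat protein was normalised to red-channel RNA signal and to the median Fmax of control clusters. The protein was titrated from 0.7 or 1.5 nM, doubling to 3 µM, without and then with constant ligand, over designs transcribed by stalled E. coli RNA polymerase on Illumina sequencing-chip clusters, in 100 mM Tris-HCl pH 7.5, 80 mM KCl, 4 mM MgCl2, BSA, DTT, yeast tRNA and Tween-20. The apparent Kd is the median of filtered per-cluster binding-curve fits.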

[1] = designed as: ON switch for flavin mononucleotide, no ligand
[2] = ligand present: flavin mononucleotide, designed as: ON switch for flavin mononucleotide
[3] = designed as: OFF switch for flavin mononucleotide, no ligand
[4] = ligand present: flavin mononucleotide, designed as: OFF switch for flavin mononucleotide

Sequence: GUCUGACAUGAGGAUCACCCAUGUAUUCGAGCAUGAGGAUAUAUGACUCGUCAUCGGCGGAUAGAAGGCAUGGUUG
- apparent Kd [1]: 169 nM
- apparent Kd [2]: 192 nM

Sequence: CAUACACAUGAGGAUCACCCAUGUGAGGAUAUGCGUACGUUGUCCGUAGGCGACGUGCGCAGAAGGCGCGUGAG
- apparent Kd [3]: 60.1 nM
- apparent Kd [4]: 67.6 nM

Sequence: AUGGAACAUGAGGAUCACCCAUGUGAGGAUAUCGUCGGCGCGCUUGAAACGAGCUGCCCGAGAAGGCACAGUGG
- apparent Kd [3]: 160 nM
- apparent Kd [4]: 238 nM

Sequence: UUUUUUAAGUAAGGAUAUCGGUCUUAGUUAGGUCGAGAAGGUACAUGAGGAUCACCCAUGUUGUUUUUUUUUUCUUUUUUUUUU
- apparent Kd [3]: 9.51 nM
- apparent Kd [4]: 14.1 nM

Sequence: GUACUGACAGGAUAUACAUGAGGAUCACCCAUGUCCUUGUGCUGACAAAAGUCAGCACGUAGAAGGGUCUGUAC
- apparent Kd [3]: 22.9 nM
- apparent Kd [4]: 207 nM

Sequence: CAGUACAUGUUAGGAUAUGAUUCGGUACAGCGAUCAGAAGGAACAUGAGGAUCACCCAUGUGACCCACGAUUUGCAAACUAAGA
- apparent Kd [3]: 8.43 nM
- apparent Kd [4]: 17.8 nM

Sequence: UGUCCAUAGCAGAAGGACAUGAGGAUCACCCAUGUAAUCAUACAACCAAAUGUAGGAUAUGCUAUGGACUAAGAGCGAAAGCUC
- apparent Kd [3]: 7.5 nM
- apparent Kd [4]: 34.4 nM

Sequence: AAGUCACGAAUAAUAAUAAGAUCUACAUGAGGAUCACCCAUGUAGGAUAUGCAGUGGAAUACACUGCAGAAGGACAUACGUGAC
- apparent Kd [3]: 14.1 nM
- apparent Kd [4]: 16.7 nM

Sequence: CACCGUUACCUAGGAUAUAGUACAUGAGGAUCACCCAUGUAAUAAAUGAGAAUUUCGGAUGUAUGCUAGAAGGAGGAAAUCGGC
- apparent Kd [3]: 39 nM
- apparent Kd [4]: 40.2 nM

Sequence: AUUAGUAAUAAGGAUAUCACUAGCUGCGGCUAGUGAGAAGGUAUUACAUGAGGAUCACCCAUGUGAUUAAUUAA
- apparent Kd [3]: 76.4 nM
- apparent Kd [4]: 418 nM

Sequence: GUAGAGUCAGGAUAUACGAGAUCGAAAGAUCUGUGAUCCAUACAUGAGGAUCACCCAUGUAGAAGGGACUCUAC
- apparent Kd [3]: 33.7 nM
- apparent Kd [4]: 364 nM

Sequence: GGAUGACAAAGUCAUCCUAUUCGAACAUGAGGAUCACCCAUGUAGGAUAUGCUACUCAAAGAGUAGCAGAAGGACAUGUGCCUU
- apparent Kd [3]: 32.6 nM
- apparent Kd [4]: 178 nM

Sequence: GUGCCUAACUAGAAGGCCCAAUGCAAAGCAUAGGGAGGAUAUGGGUUUAAUAAAUAAACAUGAGGAUCACCCAUGUGGCACAAA
- apparent Kd [1]: 45.5 nM
- apparent Kd [2]: 10.1 nM

Sequence: AUAUUGUGAGGAUAUGAACUUAGUAUCGAAAGUUACUAAGUUCAGAAGGCACAUGAGGAUCACCCAUGUUUCUC
- apparent Kd [3]: 72.1 nM
- apparent Kd [4]: 972 nM

Sequence: GCCAUCGUAUGAGGAUAUGACACCGAAACGGUGUCAGAAGGCAUGUCGAUAGACAUGAGGAUCACCCAUGUAUUAACGAUGGCA
- apparent Kd [1]: 740 nM
- apparent Kd [2]: 94.2 nM

Sequence: AGUAUACAUGAGGAUCACCCAUGUCAGUAACUGACAGGAUAUGCGUUGCAUCACUGUAAUGCAGAAGGGUCUUGUA
- apparent Kd [1]: 507 nM
- apparent Kd [2]: 115 nM

Sequence: GGUCCACAUGAGGAUCACCCAUGUCAGGAUAUAUACGGCACAAUAAUAAGUGCCGCCCAUAGAAGGGACGCUGG
- apparent Kd [3]: 15.7 nM
- apparent Kd [4]: 26.1 nM

Sequence: CGGUUGCGCUCCUAUGGUUUGAACAUGAGGAUCACCCAUGUACAGGAUAUAGUAAGAACGCCUUACUAGAAGGGUACGUUCUCG
- apparent Kd [3]: 18.9 nM
- apparent Kd [4]: 22 nM

Sequence: CCUUUGUCAGGAUAUCGAAAAGGGAGGCCAAAAGCCUCCGGUGAGAAGGGACAUGAGGAUCACCCAUGUGAAAA
- apparent Kd [3]: 46.4 nM
- apparent Kd [4]: 159 nM

Sequence: CCUGAGUCAGGAUAUUGUACCGGCCUGAAGCCAGGCCGGCCCAAGAAGGGACAUGAGGAUCACCCAUGUGAAAA
- apparent Kd [3]: 35.9 nM
- apparent Kd [4]: 73.9 nM

Sequence: GGGUACAUCGGAGGAUAUCGUGUAAAUACAUGAGGAUCACCCAUGUCGAUGGAGACAUCGGAGAUUGAGAAGGCCGAUGUACCG
- apparent Kd [1]: 123 nM
- apparent Kd [2]: 8.12 nM

Sequence: CCGGAAAGGAAGGAUAUGCUAGACGAUAGUCUAGCAGAAGGUCCUACAUGAGGAUCACCCAUGUGUCCUACCGG
- apparent Kd [3]: 45.2 nM
- apparent Kd [4]: 54.4 nM

Sequence: CCGAUAAGGAGAGGAUAUGGACAUGAGGAUCACCCAUGUACAUGGGAAUAUAUACUGAAUUUUUACUAGAAGGCUUACAUAAAU
- apparent Kd [3]: 15.6 nM
- apparent Kd [4]: 12.6 nM

Sequence: AAUUUAAUACAUGAGGAUCACCCAUGUAAUACUAGUAAGAUCUAGGAUAUCAGCUCGUUUAGAGCUGAGAAGGAGAUCACAUGU
- apparent Kd [1]: 86.3 nM
- apparent Kd [2]: 26 nM

Sequence: GUAACUUAUGUGAGGAUAUAUUAUGUCUUGGUGUAGUAGAAGGCACAUGAGGAUCACCCAUGUCCAAUUGGUCU
- apparent Kd [3]: 229 nM
- apparent Kd [4]: 457 nM

Sequence: CCAUUUCUGUAAGGAUAUAUAAACAUGACGAUACAUGAGGAUCACCCAUGUGUAGAAGGUACAAAUACAUAUAAUACAAUGCUC
- apparent Kd [3]: 13.1 nM
- apparent Kd [4]: 11.7 nM

Sequence: UUAUUUAGUGUGAGGAUAUGCUGGUCCAUAGAUCAGCAGAAGGCACAUGAGGAUCACCCAUGUAAUAUAUUAAU
- apparent Kd [3]: 26.5 nM
- apparent Kd [4]: 202 nM

Sequence: UUAAAUCGAAACAUGAGGAUCACCCAUGUGUUGUAAUUAAUAUAGGAUAUGUAUAUACUUUUAUAAUAGAAGGAUGAUAAUACU
- apparent Kd [1]: 15.4 nM
- apparent Kd [2]: 11.1 nM

Sequence: AAUAUGUCAUCAGGAUAUCGAGACCGGCGAGUACGAGAAGGGAUGACAUGAGGAUCACCCAUGUGAGACGCGUGAUUUGCAGGU
- apparent Kd [3]: 105 nM
- apparent Kd [4]: 304 nM

Sequence: CAGCGAUAGCUGAACAAUCUAUCUGAGGAUAUUCAUAUAAACAUGAGGAUCACCCAUGUAAAUUGGGAGAAGGCAGAUAGAUUG
- apparent Kd [1]: 18 nM
- apparent Kd [2]: 5.06 nM

Sequence: UUUAUUUUGCAAGGAUAUGUUUAAUUUUAGUUUCCUUAUACAUGAGGAUCACCCAUGUUAUACUUACAGAAGGUGCAUAAUUUU
- apparent Kd [3]: 81.6 nM
- apparent Kd [4]: 59 nM

Sequence: GAAGGGUAUGAGAAGGCAUAAUUUAUAUUACCACAUGUUUACAUGAGGAUCACCCAUGUUUCCUAUGAGGAUAUCAUACCGAGA
- apparent Kd [3]: 12.4 nM
- apparent Kd [4]: 12.7 nM

Sequence: GACAUGGUCCAGAAGGGCUAUCUAUUUAAGUACGAUUUAGAACAGCAUAGCAGGAUAUGGCUAACAUGAGGAUCACCCAUGUUC
- apparent Kd [1]: 20.5 nM
- apparent Kd [2]: 9.26 nM

Sequence: AUAAUGAGAGGAUAUACAUGAGGAUCACCCAUGUUAUUAUCACGGCGAGCUCCAUUACGUAGAAGGCUCAUUUA
- apparent Kd [3]: 16.5 nM
- apparent Kd [4]: 44.7 nM

Sequence: GGACGGUUAGUGAGGAUAUGCUCUACCUCGGUAGAGCAGAAGGCACAUGAGGAUCACCCAUGUGAUAACUGUUC
- apparent Kd [3]: 18.6 nM
- apparent Kd [4]: 21.8 nM

Sequence: AUGGGACAUGAGGAUCACCCAUGUCAGGAUAUUUAGUCGCUGCGGAAAUGUGUUGGUUGGAGAAGGGACAUCAU
- apparent Kd [3]: 38.3 nM
- apparent Kd [4]: 35.1 nM

Sequence: UGUCGGUGCAGAGGAUAUUACAUGAGGAUCACCCAUGUAUGAACCAAUAGCUGGAAACAGCAAUGUAAGAAGGCUGCUCCGACA
- apparent Kd [3]: 11.8 nM
- apparent Kd [4]: 168 nM

Sequence: GCAGGAUAAGUGAGGAUAUACCUCUGGAUACAGAGGUAGAAGGCACAUGAGGAUCACCCAUGUCUAUAACCUGC
- apparent Kd [3]: 15.5 nM
- apparent Kd [4]: 22.4 nM

Sequence: UAAUGACAUGUAGGAUAUCGAGGCCUAUGGCCUCGAGAAGGACAUGAGGAUCACCCAUGUAUUCCGAAUGAAUCAAAUAAUAAA
- apparent Kd [3]: 15.6 nM
- apparent Kd [4]: 30.8 nM

Sequence: UGAAAUCAUGUAGGAUAUGCAUGGCGAAGCUACGCAGAAGGACAUGAGGAUCACCCAUGUUAUAGCGUCCGAUAAAGGAUGCAA
- apparent Kd [3]: 135 nM
- apparent Kd [4]: 139 nM

Sequence: AAAAGGAUCUAACACGACGGGUCACCAGAAGGGACAUUGGCACAUGAGGAUCACCCAUGUCUAGGUCAGGAUAUGGGAUCAAGA
- apparent Kd [1]: 72.3 nM
- apparent Kd [2]: 10.4 nM

Sequence: GCGUAAAAGAUCCUAUUUAUCUACAUGAGGAUCACCCAUGUGCAGGAUAUGCUAUAUUUAAUAUAGCAGAAGGGCAAUAACCGC
- apparent Kd [3]: 45.6 nM
- apparent Kd [4]: 248 nM

Sequence: UUUUUUUUGUGAGGAUAUACAACAUGAGGAUCACCCAUGUCAUGUUCAACAUGAGGAUCACCCAUGUAGAAGGCGCUUUUUUUU
- apparent Kd [3]: 281 nM
- apparent Kd [4]: 247 nM

Sequence: AUCGUGUUAGGAUAUACACGUCGCUGGGUAGCUAGCGAUGGGUAGAAGGAACAUGAGGAUCACCCAUGUUCGGG
- apparent Kd [3]: 178 nM
- apparent Kd [4]: 188 nM

Sequence: CGAUCGUGUAGAGGAUAUGUUAUACAUGAGGAUCACCCAUGUGAGGUGGAAAUAUUUAAUUACAUACAGAAGGCUACACGAUCG
- apparent Kd [3]: 269 nM
- apparent Kd [4]: 227 nM

Sequence: GCAUUUUAUGCAGGAUAUUGACUUUGGAUUAAACAAGAAGGGCAUAACAUGAGGAUCACCCAUGUUAUAUAGGUAUAUAUGUUC
- apparent Kd [3]: 7.45 nM
- apparent Kd [4]: 9.62 nM

Sequence: CGGGCGAGAGGAUAUACAUGAGGAUCACCCAUGUGUUUCCAGGCGGUAGCUGUCACGUGUAGAAGGUUUUCCGG
- apparent Kd [3]: 18.4 nM
- apparent Kd [4]: 17.7 nM

Sequence: CAUCUGUGAGGAUAUGGUGAGUAGUGCCUGAGCGCUGCUCACCAGAAGGCACAUGAGGAUCACCCAUGUAUGAC
- apparent Kd [3]: 48.4 nM
- apparent Kd [4]: 188 nM
